Screening data deposited in PubChem by Johns Hopkins Ion Channel Center.
TRPC6 inh: inhibitors of mouse TRPC6 channel; hit rate 1.1% among 310,000; AID 2553; HEK293-TRPC6, membrane potential dye, ACh-evoked depolarization; hits give low values; B-score at 10 µM; Q61143;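 active = B-score under library mean minus 3 SD, initial fluorescence not abnormally high, positive integrated signal ratio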;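 also: B-score derived from integrated fluorescence ratio over the kinetic read; more negative B-score means stronger inhibition of depolarization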
TRPC4 block: TRPC4 (mouse) channel inhibition; AID 2247; hit rate 0.39% among 300,000; HEK293 TRPC4beta/mu-opioid, DAMGO-evoked Fluo4 calcium flux; hits give low values; B-score at 10 µM; Q9QUQ5;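 active = B-score over 3 SD under the library average, no early fluorescence shift, positive overall ratio signal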
Target sequence (Q9QUQ5 whole entry, looked up): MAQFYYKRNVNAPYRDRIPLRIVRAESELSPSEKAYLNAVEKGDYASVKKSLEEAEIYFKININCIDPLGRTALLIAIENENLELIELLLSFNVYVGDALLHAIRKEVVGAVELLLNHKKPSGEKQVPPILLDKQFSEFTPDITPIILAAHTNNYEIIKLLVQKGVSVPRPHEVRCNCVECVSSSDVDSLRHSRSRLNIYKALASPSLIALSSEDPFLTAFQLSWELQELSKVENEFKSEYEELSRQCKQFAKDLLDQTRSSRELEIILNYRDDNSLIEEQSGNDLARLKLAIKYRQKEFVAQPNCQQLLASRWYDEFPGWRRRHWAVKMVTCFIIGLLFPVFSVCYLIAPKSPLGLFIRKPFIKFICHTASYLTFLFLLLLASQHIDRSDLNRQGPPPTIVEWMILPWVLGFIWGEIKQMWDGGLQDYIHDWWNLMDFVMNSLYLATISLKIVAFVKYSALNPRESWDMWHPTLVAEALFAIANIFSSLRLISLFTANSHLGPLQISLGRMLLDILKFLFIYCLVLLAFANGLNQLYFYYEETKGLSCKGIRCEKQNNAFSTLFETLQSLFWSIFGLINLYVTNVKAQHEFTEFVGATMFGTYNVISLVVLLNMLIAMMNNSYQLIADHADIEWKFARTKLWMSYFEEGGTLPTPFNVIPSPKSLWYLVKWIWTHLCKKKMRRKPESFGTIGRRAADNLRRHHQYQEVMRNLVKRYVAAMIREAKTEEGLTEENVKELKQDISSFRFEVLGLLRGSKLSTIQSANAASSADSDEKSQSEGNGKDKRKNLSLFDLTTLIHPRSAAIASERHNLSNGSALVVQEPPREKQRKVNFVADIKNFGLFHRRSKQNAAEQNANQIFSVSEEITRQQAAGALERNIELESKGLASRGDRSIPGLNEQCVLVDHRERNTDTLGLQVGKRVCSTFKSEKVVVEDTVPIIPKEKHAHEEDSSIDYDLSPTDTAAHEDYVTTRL
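Material: HEK293 cells with stable TRPC4beta plus mu-opioid receptor expression / Probe or stimulus: DAMGO in two steps, submaximal then maximal / Compound: single concentration per test compound / Technique: kinetic Fluo4 fluorescence imaging of calcium influx / Read-out: per-well B score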
TRPC4 potent: allosteric potentiators of mouse TRPC4 channel; Q9QUQ5; HEK293 TRPC4beta/mu-opioid, DAMGO EC20, Fluo-4 Ca2+ flux; hits give high values; B-score at 10 µM; hit rate 0.42% among 310,000;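 active = B-score of calcium response area above 5 SD of library B-scores, with initial fluorescence ratio within 5 SD of library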;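 also: B-score of integrated fluorescence ratio over time as area under calcium response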
TRPC4 act: activators of mouse TRPC4 channel. Q9QUQ5. HEK293 TRPC4beta/mu-opioid, Fluo4 calcium fluorescence; hits give high values. B-score at 10 µM. hit rate 0.49% among 310,000;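 active = B-score above 5 SD of library B-scores, and initial fluorescence ratio not above library mean plus 5 SD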;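 also: positive B-score marks a calcium rise read as TRPC4 activation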
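Material: TRPC4beta and mu-opioid receptor HEK293 stable cells | Incubation: 45 min room-temperature Fluo4 loading, 110 s read | Detection: Kinetic Fluo4 calcium fluorescence | Measure: Integrated baseline-normalised fluorescence ratio, converted to per-well B score | Benchmarks: Low control buffer alone, high control maximal DAMGO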
TRPC6 act: mouse TRPC6 channel activation | hit rate 0.13% among 310,000 | HEK293-TRPC6 membrane potential dye fluorescence; hits give high values | B-score at 10 µM | Q61143;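 active = B-score of the integrated fluorescence ratio above library mean plus 3 SD, and starting fluorescence ratio within library mean plus 5 SD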;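 also: higher score means more depolarization so channel activation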
TRPC4 sel inh 2: second check of whether TRPC6 inhibitors also affect mouse TRPC4; HEK293 TRPC4/MOR, membrane potential dye fluorescence; channel activated by saturating DAMGO dose; inhibition, % at 10 µM; shares compounds with TRPC6 inh; AID 2776; hit rate 42% among 920;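 active = compounds whose fluorescence signal differed from control wells by over 3 SD, either direction, in both duplicate plates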
TRPC4 spec: selectivity of TRPC6 inhibitors: effect on mouse TRPC4; shares compounds with TRPC6 inh; HEK293 TRPC4/mu-opioid, membrane potential fluorescence; activity change, negative = inhibition, % at 10 µM; hit rate 61% among 920; AID 2777;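 active = rise or fall in signal beyond 3 SD of buffer-only wells in both replicate plates, either sign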;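 also: integrated kinetic ratio of fluorescence range over baseline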
HEK293 MPD ctr 2-1: second check of TRPC6 inhibitor effects in parental HEK293 cells. shares compounds with TRPC6 inh. parental HEK293 membrane potential dye fluorescence; maximal acetylcholine challenge after compound addition. signal change vs control, % at 10 µM. hit rate 31% among 920. AID 2779;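 active = membrane potential signal moving either way by over 3 SD of the maximum-effect control, in both duplicate plates, meaning non-specific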
HEK293 MPD ctr-1: counter-screen for TRPC6 inhibitors: effect in parental HEK293 cells; shares compounds with TRPC6 inh; parental HEK293 membrane potential dye fluorescence; membrane potential signal change, % at 10 µM; hit rate 60% among 920; AID 2780;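 active = membrane potential signal shifting up or down by more than 3 SD of buffer-only wells, on both duplicate plates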
HEK293 MPD ctr-2: parental HEK293 nonspecific activity of TRPC6 modulators; hit rate 51% among 2,400; shares compounds with TRPC6 inh; membrane potential signal change, % at 10 µM; membrane potential dye fluorescence;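 active = membrane potential signal moves up or down beyond 5 SD from buffer-only wells, on both duplicate plates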
HEK293 MPD ctr 2-2: second counter-screen for TRPC6 modulators: effect in parental HEK293 cells; shares compounds with TRPC6 inh; membrane potential dye fluorescence; after compound, maximal acetylcholine stimulation; inhibition, % at 10 µM; hit rate 14% among 2,400; AID 488926;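 active = membrane potential signal drops by more than 5 SD from the mean control signal, in both duplicate plates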;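 also: plate controls were acetylcholine ECmax control wells for no effect and buffer only wells for full effect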
TRPC4 ctr mod: mouse TRPC4 off-target activity of TRPC6 modulators | shares compounds with TRPC6 inh | HEK293 TRPC4/mu-opioid, membrane potential fluorescence | percent change from control (negative = decrease, positive = increase), % at 10 µM | hit rate 69% among 2,400;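 active = membrane potential signal moved up or down beyond 5 SD of buffer control wells, in both duplicate plates, actives on both sides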;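 also: plate controls were assay buffer wells for no effect and DAMGO maximal-effect wells for full effect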
TRPC4 ctr inh 2: second selectivity test of TRPC6 modulators against mouse TRPC4 | shares compounds with TRPC6 inh | HEK293 TRPC4/mu-opioid, membrane potential dye fluorescence; stimulated with maximal-effect DAMGO | inhibition, % at 10 µM | hit rate 55% among 2,400 | AID 488928;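 active = drop in membrane potential signal beyond 5 SD of the control wells in both duplicate plates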;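 also: TRPC4 counter screen for TRPC6 hits run under conditions tuned for TRPC6 not TRPC4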
TRPC6 block conf: mouse TRPC6 inhibitor confirmation. shares compounds with TRPC6 inh. AID 488960. inhibition, % at 10 µM. hit rate 43% among 3,300. HEK293-TRPC6, membrane potential dye, ACh-evoked depolarization;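 active = fluorescence ratio falls more than 5 SD below the full-stimulation control mean, in both duplicate runs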;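 also: integrated fluorescence ratio of peak minus minimum over baseline after agonist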
TRPC6 act conf: confirmation of mouse TRPC6 activators | HEK293-TRPC6 membrane potential dye fluorescence, FDSS | hit rate 11% among 2,800 | activation, % at 10 µM | shares compounds with TRPC6 inh | AID 488961;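 active = ratio signal rise beyond 5 SD above unstimulated control wells' mean, seen in both duplicate runs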;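 also: plate controls were buffer EC0 wells for no effect and acetylcholine ECmax response for full effect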
* hit, by the source's call; i = inactive; / = no result shown. Hits are enriched below; roughly 2.3% of the tested compounds scored in any of these assays.

SMILES	TRPC6 inh	TRPC4 block	TRPC4 potent	TRPC4 act	TRPC6 act	HEK293 MPD ctr-2	HEK293 MPD ctr 2-2	TRPC4 ctr mod	TRPC4 ctr inh 2	TRPC6 block conf	TRPC6 act conf	others
CC(=O)Nc1ccc(/C=N/NC(=O)c2cccc(S(=O)(=O)N3CCOCC3)c2)cc1	i	i	i	i	i	/	/	/	/	/	/
O=[N+]([O-])c1ccc(N=Nc2c(Cl)cc(O)cc2Cl)cc1	-9.64*	i	i	i	i	/	/	/	/	114.1%*	i	TRPC4 sel inh 2=27.0%*;TRPC4 spec=5.7%*;HEK293 MPD ctr 2-1=-26.0%*;HEK293 MPD ctr-1=i
C/C(=N\NC(=O)c1cccc(S(=O)(=O)N2CCOCC2)c1)c1ccc(OCC(=O)N(C)C)cc1	i	i	i	i	i	/	/	/	/	/	/
CC(C)(C)c1ccc(OCCCNC2CCCC2)cc1	-5.82*	i	i	i	i	209.0%*	62.0%*	47.0%*	40.0%*	66.5%*	/
CCCN(CCC)CCCNC(=S)Nc1ccc2nc(N3CCCC3)cc(C)c2c1	-8.01*	i	i	i	i	/	/	/	/	i	i	TRPC4 sel inh 2=i;TRPC4 spec=-14.8%*;HEK293 MPD ctr 2-1=19.0%*;HEK293 MPD ctr-1=-166.5%*
CCC(C)NC(=O)c1ccc(C2SCC(=O)N2Cc2ccccc2)cc1 (stereo not drawn)	-7.58*	i	i	i	i	/	/	/	/	i	i	TRPC4 sel inh 2=i;TRPC4 spec=i;HEK293 MPD ctr 2-1=i;HEK293 MPD ctr-1=i
CN(C)CCCN(C(=O)/C=C/c1cccs1)c1nc2c(F)cccc2s1	-7.06*	i	i	i	i	/	/	/	/	i	i	TRPC4 sel inh 2=i;TRPC4 spec=i;HEK293 MPD ctr 2-1=i;HEK293 MPD ctr-1=i
COc1ccc2c(OC)c3ccoc3nc2c1OC	-5.59*	i	i	i	i	i	i	i	i	i	/
CC12CCC(C(=O)Nc3cccc(Cl)c3Cl)([C@H](Br)C1=O)C2(C)C (stereo partly drawn)	i	i	i	i	i	/	/	/	/	/	/
Cc1cc(C(F)(F)F)n2nc(-c3cccs3)cc2n1	i	i	i	i	i	/	/	/	/	/	/
Cn1nnnc1SCCNCc1ccccc1OCc1ccccc1Cl	-5.5*	i	i	i	i	122.0%*	i	24.0%*	81.0%*	43.5%*	/
CC(C)Cc1nnc(NC(=O)CCC(=O)N2CC(C)CC(C)C2)s1 (stereo not drawn)	i	i	i	i	i	/	/	/	/	/	/
Clc1ccc(C2NCCc3sccc32)cc1 (stereo not drawn)	-5.92*	i	i	i	i	i	i	15.0%*	71.0%*	i	i
Cc1ccc(-c2noc(CCC(=O)N3CCCc4ccccc43)n2)cc1	-6.42*	i	i	i	i	104.0%*	i	12.5%*	i	66.0%*	/
CCN(CC)CCN(C(=O)c1ccc([N+](=O)[O-])cc1)c1nc2c(OC)cccc2s1	-6.26*	i	i	i	i	i	i	-12.5%*	36.0%*	i	i
Cc1ccc(-c2nn(-c3cc(N4CCNCC4)ccc3[N+](=O)[O-])c(=O)c3ccccc23)cc1	-9.55*	i	i	i	i	/	/	/	/	i	i	TRPC4 sel inh 2=51.0%*;TRPC4 spec=-10.6%*;HEK293 MPD ctr 2-1=i;HEK293 MPD ctr-1=i
Cc1ccc(NCc2nnc(SCC(=O)Nc3ccccc3)n2CC2CCCO2)c(C)c1 (stereo not drawn)	i	i	i	i	i	/	/	/	/	/	/
O=C(c1ccco1)N1CCN(S(=O)(=O)c2ccc(Br)cc2)CC1	i	i	i	i	i	/	/	/	/	/	/
CC(C)NCc1cc(Br)ccc1OCc1ccccc1	-7.25*	i	i	i	12*	403.0%*	i	96.0%*	83.0%*	81.0%*	116.5%*
CCOc1ccc(S(=O)(=O)N2CCN(C(=O)c3ccccc3Cc3ccccc3)CC2)cc1	i	i	i	i	i	/	/	/	/	/	/
O=C(NCc1ccccc1)c1noc2c1CCCCC2	i	i	i	i	i	/	/	/	/	/	/
CCN(CC)C(=O)CCc1nnc(CCc2c[nH]c3ccccc23)o1	i	i	i	i	i	/	/	/	/	/	/
CC1CCN(C2=C(NS(=O)(=O)c3ccccc3)C(=O)c3ccccc3C2=O)CC1	-7.69*	i	i	i	i	i	i	-27.0%*	82.0%*	i	i
CC(C)(C)c1ccc(-c2nc(NCc3cccnc3)c3ccccc3n2)cc1	-6.81*	i	i	i	i	i	i	i	i	i	i
Cc1ccccc1Cn1c(=N)n(CC(O)c2ccco2)c2ccccc21 (stereo not drawn)	-5.25*	-6*	i	i	i	143.0%*	i	49.0%*	99.0%*	48.0%*	/
CC12CCC(=O)N1C(C(=O)Nc1cc(C(F)(F)F)ccc1N1CCOCC1)CS2 (stereo not drawn)	-5.48*	i	i	i	i	i	i	i	i	i	i
CC(=O)Oc1ccc(N(c2ccccc2)S(=O)(=O)c2ccc(C)cc2)cc1	i	i	i	i	i	/	/	/	/	/	/
CCN(CC)CCNC(=O)c1ccc2c(=O)n(C3CCCC3)c(=S)[nH]c2c1	-6.76*	i	i	i	i	/	/	/	/	i	i	TRPC4 sel inh 2=i;TRPC4 spec=i;HEK293 MPD ctr 2-1=i;HEK293 MPD ctr-1=i
C=CCc1ccccc1OCC(O)CN1CCN(c2ccccc2F)CC1 (stereo not drawn)	i	i	i	i	i	/	/	/	/	/	/
CC(OC(=O)C1CCC1)C(=O)Nc1cc(Cl)cc(Cl)c1 (stereo not drawn)	i	i	i	i	i	/	/	/	/	/	/
